≈ marks a conversion by molar mass, not a printed value.

This note sets out measurements from ChEMBL document CHEMBL2069171, “Novel monobactams utilizing a siderophore uptake mechanism for the treatment of gram-negative infections” (Bioorg Med Chem Lett, 2012).

Series [1] relates to Pseudomonas aeruginosa. Kind of series: Antibacterial activity against penicillin-resistant, quinolone-sensitive Pseudomonas aeruginosa 1091-05. The series is classed as functional.
Series [2] deals with Pseudomonas aeruginosa. Kind of series: Antibacterial activity against Pseudomonas aeruginosa. The series is classed as functional. In a few lines: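 MICs for P. aeruginosa were determined on a drug-susceptible strain, 1091-05 (penicillin-resistant, quinolone-sensitive clinical strain), and a recent MDR clinical isolate, 1042-06. For selected analogs, MIC90 was taken from broader strain panels as the concentration inhibiting visible growth of 90 percent of strains.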

The next series deals with Klebsiella pneumoniae. The experiment in a line: Antibacterial activity against Klebsiella pneumoniae. The series is classed as functional. Summed up: (§1)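 MICs determined against an organism panel of drug-susceptible strains and recent MDR clinical isolates. For selected analogs, MIC90 was taken from broader panels as the concentration inhibiting visible growth of 90 percent of strains.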

Another series concerns Escherichia coli. The experiment in a line: Antibacterial activity against Escherichia coli. The series is classed as functional. Summed up: as §1
Another series concerns Acinetobacter baumannii. Kind of series: Antibacterial activity against Acinetobacter baumannii. The series is classed as functional. In a few lines:
as §1

Series [3] relates to Pseudomonas aeruginosa. Kind of series: Antibacterial activity against beta-lactam- and quinolone-resistant Pseudomonas aeruginosa 1042-06. The series is classed as functional.
A short description of series [4]: Fraction unbound in human plasma. The series is classed as ADME, cell-free.
Series [5] in a line: Fraction unbound in rat plasma. The series is classed as ADME, cell-free.
Series [6] is described as follows: Total clearance in rat at 1 mg/kg, iv. The series is classed as ADME, organism-based. The arrangement: dose 1 mg/kg, route intravenous. The settings on record: in vivo.
A further series has as its system Rattus norvegicus. The experiment in a line: Unbound clearance in rat at 1 mg/kg, iv. The series is classed as ADME, organism-based. On the set-up: dose 1 mg/kg, route intravenous. The settings on record: in vivo.
Series [7] in a line: Fraction unbound in mouse plasma. The series is classed as ADME, cell-free.
The nature of series [8]: Clearance in mouse. The series is classed as ADME, organism-based. The settings on record: in vivo.
The nature of series [9]: Total clearance in mouse plasma relative to protein binding and blood flow. The series is classed as ADME, organism-based.
Series [10] relates to Pseudomonas aeruginosa. The experiment in a line: Antibacterial activity against penicillin-resistant, quinolone-sensitive Pseudomonas aeruginosa 1091-05 infected in mouse model of pneumonia assessed as reduction of lung colony forming unit counts. The series is classed as functional. In a few lines:
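Murine pneumonia model infected with P. aeruginosa 1091-05. ED50, in mg/kg/dose, derived from reductions in lung CFU counts over the course of the study.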

A short description of series [11]: Aqueous stability of the compound at pH 6. The series is classed as physicochemical. The settings on record: buffer.

Turning to `C[C@@H](O)[C@H]1C(=O)N2C(C(=O)O)=C(S[C@@H]3CN[C@H](C(=O)N(C)C)C3)[C@H](C)[C@H]12` [MEROPENEM], the minimal inhibitory concentration (MIC) (as a rule, the lowest concentration found to suppress growth) in the series on Pseudomonas aeruginosa [1] turned out to be 0.5 µg/mL (≈ 1.3 µM). The MIC90 (in general, an inhibitory concentration at the 90% level, which refers to growth in some studies and to a panel of isolates in others) with Pseudomonas aeruginosa [2] is above 64 µg/mL; against Klebsiella pneumoniae, 32 µg/mL (≈ 83.4 µM); against Escherichia coli it was 0.06 µg/mL (≈ 0.156 µM); with Acinetobacter baumannii, 64 µg/mL (≈ 167 µM).
Take `CC(C)(O/N=C(\C(=O)N[C@@H]1C(=O)N(S(=O)(=O)O)[C@@H]1COC(=O)c1cc(-c2cc(=O)c(O)cn2O)no1)c1csc(N)n1)C(=O)O` (stereo in doubt): the MIC in the series with Pseudomonas aeruginosa [1] and against Pseudomonas aeruginosa [3] was 0.25 µg/mL (≈ 0.372 µM) each time. The MIC90 is 1 µg/mL (≈ 1.49 µM) against Pseudomonas aeruginosa [2], 2 µg/mL (≈ 2.98 µM) in the series with Klebsiella pneumoniae, 0.125 µg/mL (≈ 0.186 µM) with Escherichia coli and above 64 µg/mL in the series with Acinetobacter baumannii. The free fraction (fraction unbound) (usually free concentration divided by total concentration) is 0.32 in series [4] and 0.24 in [5]. Further, the clearance – broadly, the volume of plasma or blood freed of the substance per unit of time – in series [6] came out at 34.7 mL/min/kg. The same compound had a CL free with Rattus norvegicus of 144.6 mL/min/kg.
`CC(C)(O/N=C(\C(=O)N[C@@H]1C(=O)N(S(=O)(=O)O)[C@@H]1CNC(=O)c1cc(-c2cc(=O)c(O)cn2O)no1)c1csc(N)n1)C(=O)O` (stereo in doubt): the MIC against Pseudomonas aeruginosa [1] and in the series on Pseudomonas aeruginosa [3] was 0.125 µg/mL (≈ 0.186 µM) in each case. The MIC90 in the series on Pseudomonas aeruginosa [2] is 0.25 µg/mL (≈ 0.373 µM); with Klebsiella pneumoniae, 16 µg/mL (≈ 23.9 µM); in the series on Escherichia coli, 1 µg/mL (≈ 1.49 µM); in the series on Acinetobacter baumannii, above 64 µg/mL. Moreover, the fraction unbound in series [4] was found to be 0.46; in [5] it was 0.33; in [7] it was 0.65. The values for the clearance in series [6], in series [8] and in [9] were 8.1 mL/min/kg, 34.7 mL/min/kg and 87 mL/min/kg, respectively. In the series with Rattus norvegicus, this compound displayed a CL free of 24.5 mL/min/kg. Besides, the median effective dose (ED50) (usually the dose that gives a 50% effect, or the effect in half of the subjects) with Pseudomonas aeruginosa [10] was 73.6 mg/kg.
In the series on Pseudomonas aeruginosa [3], `CC(C)(O/N=C(\C(=O)N[C@H]1CN(C(=O)NS(=O)(=O)n2nc(-c3cc(=O)c(O)c[nH]3)n(C[C@@H](O)CO)c2=O)C1=O)c1csc(N)n1)C(=O)O` (stereo in doubt) had a minimum inhibitory concentration (MIC) of 0.5 µg/mL (≈ 0.7 µM).
Regarding `CC(C)(O/N=C(\C(=O)N[C@@H]1C(=O)N(S(=O)(=O)O)[C@@H]1COC(=O)c1csc(-c2cc(=O)c(O)c[nH]2)n1)c1csc(N)n1)C(=O)O` (stereo in doubt), the minimum inhibitory concentration (MIC) in the series on Pseudomonas aeruginosa [1] was found to be 0.5 µg/mL (≈ 0.744 µM); against Pseudomonas aeruginosa [3], 1 µg/mL (≈ 1.49 µM).
On the same counts, the results for `CC(C)(O/N=C(\C(=O)N[C@@H]1C(=O)N(S(=O)(=O)O)[C@@H]1COC(=O)CNC(=O)c1cc(=O)c(O)c[nH]1)c1csc(N)n1)C(=O)O` (stereo in doubt) are 1 µg/mL (≈ 1.55 µM) and 32 µg/mL (≈ 49.6 µM).
For the compound `CC(C)(O/N=C(\C(=O)N[C@@H]1C(=O)N(S(=O)(=O)O)[C@@H]1COC(=O)c1cc(-c2cc(=O)c(O)c[nH]2)no1)c1csc(N)n1)C(=O)O` (stereo in doubt), the MIC with Pseudomonas aeruginosa [1] and against Pseudomonas aeruginosa [3] was 4 µg/mL (≈ 6.1 µM) throughout.
In the case of `CC(C)(O/N=C(\C(=O)N[C@@H]1C(=O)N(S(=O)(=O)O)[C@@H]1COC(=O)c1ccnc(-c2cc(=O)c(O)c[nH]2)n1)c1csc(N)n1)C(=O)O` (stereo in doubt), the MIC with Pseudomonas aeruginosa [1] came to 8 µg/mL (≈ 12 µM); with Pseudomonas aeruginosa [3], 32 µg/mL (≈ 48 µM).
On the same counts, the results for `Nc1nc(/C(=N/OCC(=O)O)C(=O)N[C@@H]2C(=O)N(S(=O)(=O)O)[C@@H]2COC(=O)CNC(=O)c2ccc(O)c(O)c2)cs1` (stereo in doubt) are 0.5 µg/mL (≈ 0.811 µM) and 32 µg/mL (≈ 51.9 µM).
`CC(C)(O/N=C(\C(=O)N[C@@H]1C(=O)N(S(=O)(=O)O)[C@@H]1COC(=O)CNC(=O)c1ccc(O)c(O)c1)c1csc(N)n1)C(=O)O` (stereo in doubt): the MIC in the series with Pseudomonas aeruginosa [1] is 1 µg/mL (≈ 1.55 µM); against Pseudomonas aeruginosa [3], 16 µg/mL (≈ 24.8 µM).
With `CC1(C)[C@H](NC(=O)/C(=N\OCc2cc(=O)c(O)cn2O)c2csc(N)n2)C(=O)N1OS(=O)(=O)O` (stereo in doubt), the minimal inhibitory concentration (MIC) was 1 µg/mL (≈ 1.93 µM) against Pseudomonas aeruginosa [1] and 8 µg/mL (≈ 15.4 µM) with Pseudomonas aeruginosa [3]. In addition, the MIC90 against Pseudomonas aeruginosa [2] is 4 µg/mL (≈ 7.71 µM); in the series on Klebsiella pneumoniae it was above 64 µg/mL; against Escherichia coli, 16 µg/mL (≈ 30.9 µM); in the series with Acinetobacter baumannii, 64 µg/mL (≈ 123 µM).
`CC(C)(O/N=C(\C(=O)N[C@@H]1C(=O)N(S(=O)(=O)O)[C@@H]1COC(=O)CNC(=O)c1cc(=O)c(O)cn1O)c1csc(N)n1)C(=O)O` (stereo in doubt): the MIC stood at 0.125 µg/mL (≈ 0.189 µM) in the series on Pseudomonas aeruginosa [1] and 0.5 µg/mL (≈ 0.756 µM) against Pseudomonas aeruginosa [3]. In addition, the MIC90 in the series with Pseudomonas aeruginosa [2] was 2 µg/mL (≈ 3.02 µM); in the series on Klebsiella pneumoniae, 32 µg/mL (≈ 48.4 µM); with Escherichia coli it was 1 µg/mL (≈ 1.51 µM); against Acinetobacter baumannii, above 64 µg/mL. Further, the Stability entry in series [11] is “Stable”. Further, the free fraction (fraction unbound) worked out at 0.57 in [4] and 0.36 in series [5]. The compound further came in with a clearance in series [6] of 8.9 mL/min/kg. The compound also gave a CL free in the series on Rattus norvegicus of 24.7 mL/min/kg.
Consider `C[C@H]1[C@H](NC(=O)/C(=N\OC(C)(C)C(=O)O)c2csc(N)n2)C(=O)N1C(=O)NS(=O)(=O)n1nc(-c2cc(=O)c(O)c[nH]2)n(C[C@@H](O)CO)c1=O` (stereo in doubt), for which the Stability entry in series [11] is “Stable”.
